Assay results as given in ChEMBL document CHEMBL2146397, “The Substrate-Activity-Screening methodology applied to receptor tyrosine kinases: a proof-of-concept study” (Eur J Med Chem, 2012).
Active and inactive are the calls of the source. The rule behind the calls is not given here. Numbered stars: 1 amine (or outer) side, 2 acyl side, 3 side chain; on linkers, the order of the positions; unused ones are H or OH. Square brackets hold non-standard residues; d marks the D form. Peptide text beside a SMILES is read from it. X7 = O=C([C@H](Cc1ccc(C(O)P(=O)(O)O)cc1)N[*:1])[*:2]; Phe(4-Cl) = N[C@@H](Cc1ccc(Cl)cc1)C(=O)O; 3Pal = N[C@@H](Cc1cccnc1)C(=O)O

Tests used:
[1] = Solubility of the compound at >1 mM; format: physicochemical
[2] = molecular target: T1, Insulin-like growth factor 1 receptor (Homo sapiens, UniProt P08069); experiment: Activity at pre-activated human GST-His6-tagged IGF-1R expressed in Sf9 cells assessed as initial phosphorylation rate at 10 uM measured every 2 mins for 60 mins by Michaelis-Menten constant based ADP Quest assay
T1 sequence (P08069 31-736 limits assumed): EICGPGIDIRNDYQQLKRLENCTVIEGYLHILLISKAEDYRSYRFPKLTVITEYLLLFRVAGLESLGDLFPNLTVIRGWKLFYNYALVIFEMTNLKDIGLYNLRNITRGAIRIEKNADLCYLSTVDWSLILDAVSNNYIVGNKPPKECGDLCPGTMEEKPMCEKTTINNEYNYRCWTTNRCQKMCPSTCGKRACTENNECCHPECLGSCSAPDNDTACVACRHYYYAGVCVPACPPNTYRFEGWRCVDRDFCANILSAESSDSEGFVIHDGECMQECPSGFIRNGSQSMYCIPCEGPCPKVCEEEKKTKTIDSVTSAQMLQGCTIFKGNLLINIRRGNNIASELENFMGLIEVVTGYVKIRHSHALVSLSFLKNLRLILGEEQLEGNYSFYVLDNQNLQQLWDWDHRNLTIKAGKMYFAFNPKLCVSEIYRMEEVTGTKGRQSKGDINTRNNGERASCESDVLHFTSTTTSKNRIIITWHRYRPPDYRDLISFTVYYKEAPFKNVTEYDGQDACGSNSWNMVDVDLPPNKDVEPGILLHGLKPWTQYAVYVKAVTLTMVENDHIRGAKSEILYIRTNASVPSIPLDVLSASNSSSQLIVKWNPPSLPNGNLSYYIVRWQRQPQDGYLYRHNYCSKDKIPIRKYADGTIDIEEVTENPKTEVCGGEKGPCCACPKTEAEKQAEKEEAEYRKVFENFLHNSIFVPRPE
T1 sequence (P08069 741-1367 limits assumed): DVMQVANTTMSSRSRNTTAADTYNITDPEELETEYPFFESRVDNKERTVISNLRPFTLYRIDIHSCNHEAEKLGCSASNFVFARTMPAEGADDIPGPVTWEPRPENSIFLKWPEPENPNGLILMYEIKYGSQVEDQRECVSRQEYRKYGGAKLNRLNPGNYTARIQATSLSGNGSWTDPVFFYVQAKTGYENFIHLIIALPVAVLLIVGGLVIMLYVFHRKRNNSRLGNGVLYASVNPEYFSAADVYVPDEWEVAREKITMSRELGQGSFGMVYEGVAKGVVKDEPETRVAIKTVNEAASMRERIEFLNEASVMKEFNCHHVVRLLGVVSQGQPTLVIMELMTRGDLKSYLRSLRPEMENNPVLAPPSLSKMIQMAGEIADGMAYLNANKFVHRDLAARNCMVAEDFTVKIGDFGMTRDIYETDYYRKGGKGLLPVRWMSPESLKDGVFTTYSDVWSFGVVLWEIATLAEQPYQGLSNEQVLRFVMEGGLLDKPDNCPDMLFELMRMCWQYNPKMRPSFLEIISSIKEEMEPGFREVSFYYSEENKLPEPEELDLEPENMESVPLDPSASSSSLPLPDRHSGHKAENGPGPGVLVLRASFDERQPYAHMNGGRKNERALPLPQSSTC
Procedure, shortened: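 Reaction buffer was the same plus 0.1 mg/mL BSA, with kinase, peptide substrate and detection reagents. Started with ATP; fluorescence read every 2 min for 60 min; 3 independent experiments.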

[3] = molecular target: T1, Insulin-like growth factor 1 receptor; experiment: Activity at pre-activated human GST-His6-tagged IGF-1R expressed in Sf9 cells up to 1 mM measured every 2 mins for 60 mins by Michaelis-Menten constant based ADP Quest assay
Procedure, shortened: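 Reactions used the same buffer plus 0.1 mg/mL BSA, pre-activated GST-His6-IGF-1R, peptide substrate titrated up to 1 mM, and ADP Quest reagents. ATP started the reaction. Fluorescence was read every 2 min for 60 min. KM came from a Michaelis-Menten fit, n = 3 independent experiments.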

[4] = molecular target: T1, Insulin-like growth factor 1 receptor; experiment: Inhibition of pre-activated human GST-His6-tagged IGF-1R expressed in Sf9 cells using Ac-EAEDEPEGDYFEWLE-NHMe as substrate after 25 mins by luminescence assay

SMILES | solubility [1] | other results
CNC(=O)[C@H](Cc1ccc(Cl)cc1)NC(=O)[C@H](CCC(=O)O)NC(=O)[C@H](Cc1ccccc1)NC(=O)[C@H](Cc1ccc(O)cc1)NC(=O)[C@H](Cc1cccnc1)NC(C)=O (Ac-[3Pal]YFE[Phe(4-Cl)]-NHMe) | Insoluble | –
CNC(=O)[C@@H](Cc1c[nH]c2ccccc12)NC(=O)[C@H](CCC(=O)O)NC(=O)[C@H](Cc1ccccc1)NC(=O)[C@H](Cc1ccc(O)cc1)NC(=O)[C@H](CCC(=O)O)NC(C)=O | Insoluble | –
CNC(=O)[C@H](Cc1c[nH]c2ccccc12)NC(=O)[C@H](CCC(=O)O)NC(=O)[C@H](Cc1ccccc1)NC(=O)[C@H](Cc1ccc(O)cc1)NC(=O)[C@H](Cc1cccnc1)NC(C)=O | Insoluble | Activity [2]: 0.4 nM/s
CNC(=O)[C@H](Cc1c[nH]c2ccccc12)NC(=O)[C@H](CCC(=O)O)NC(=O)[C@H](Cc1ccccc1)NC(=O)[C@@H](N)Cc1ccc(O)cc1 (HELM PEPTIDE1{Y.F.E.W.[CN[*:1]]}$$$$V2.0) | – | Activity [3]: inactive
CNC(=O)[C@@H](Cc1c[nH]c2ccccc12)NC(=O)[C@H](CCC(=O)O)NC(=O)[C@H](Cc1ccccc1)NC(=O)[C@H](Cc1ccc(O)cc1)NC(=O)[C@H](Cc1cccnc1)NC(C)=O | Insoluble | –
CNC(=O)[C@H](Cc1ccc(Cl)cc1)NC(=O)[C@H](CCC(=O)O)NC(=O)[C@H](Cc1ccccc1)NC(=O)[C@H](Cc1ccc(C(O)P(=O)(O)O)cc1)NC(=O)[C@H](Cc1cccnc1)NC(C)=O (some centres not stated) (Ac-[3Pal][X7]FE[Phe(4-Cl)]-NHMe) | – | IC50 [4]: 489 µM
